Entries after “also recorded” stand apart in the source; their conditions may differ. Where a SMILES comes first, the peptide text is derived from it.
How the values were obtained:
[1] = tested on: HIV-1HXB2 in MT-4 Luc cells; assay: MT-4 Luc assay, protection from HIV-1-induced cell death; assay type: cell-based; settings: for IC50 of inhibition of HIV-1 replication in cells: MT-4 Luc cell system, in words; for inhibitory effect against HIV-1 replication: MT-4 Luc cells infected with HIV-1, luciferase signal, various concentrations (Figure 4)
[2] = tested on: MT-4 Luc cells; settings: MT-4 Luc system (Figure 4)
[3] = tested on: X4-tropic HIV-1HXB2 on MT-4 cells; assay: HIV-1 replication kinetics in MT-4 cells; assay type: cell-based; settings: 0.5 μM peptide, replication kinetics (Figure 5B)
How it was run: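 MT-4 cells (1×10^5) were exposed to HIV-1HXB2-containing culture supernatant (ca. 0.2-50 ng p24) for 30 min at room temperature, then washed and cultured with or without 0.5 μM test peptide. Supernatants were collected at several time points, with cells passaged if necessary. Replication was read out as p24 antigen levels measured by ELISA.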

[4] = molecular target: RT-associated RNase H (Human immunodeficiency virus type 1 group M subtype B, UniProt P04585); assay: RT-associated RNase H activity assay; assay type: biochemical, HIV-1

| SMILES | antiviral effect ([1]; MT-4 Luc cells, at a concentration of 20 μM) | anti-HIV-1 activity ([1]; MT-4 Luc cells, below concentrations of 20 μM) | cytotoxicity, comparison [2] | IC50 of inhibition of HIV-1 replication in cells [1] | inhibitory effect against HIV-1 replication [1] | replication of HIV-1HXB2 [3] | IC50 [4] [nM] |
| --- | --- | --- | --- | --- | --- | --- | --- |
| CC(=O)N[C@@H](CC(C)C)C(=O)N[C@@H](CCC(N)=O)C(=O)N[C@@H](CCC(N)=O)C(=O)N[C@@H](CC(C)C)C(=O)N[C@@H](CC(C)C)C(=O)N[C@@H](Cc1ccccc1)C(=O)N[C@@H](CCCNC(=N)N)C(=O)N[C@@H](CCCNC(=N)N)C(=O)N[C@@H](CCCNC(=N)N)C(=O)N[C@@H](CCCNC(=N)N)C(=O)N[C@@H](CCCNC(=N)N)C(=O)N[C@@H](CCCNC(=N)N)C(=O)N[C@@H](CCCNC(=N)N)C(=O)N[C@@H](CCCNC(=N)N)C(N)=O [Vpr-1 R8] (Ac-LQQLLFRRRRRRRR-NH2) | weak antiviral effect | – | – | – | – | – | – |
| CC[C@H](C)[C@H](NC(C)=O)C(=O)N[C@@H](Cc1c[nH]cn1)C(=O)N[C@@H](Cc1ccccc1)C(=O)N[C@@H](CCCNC(=N)N)C(=O)N[C@H](C(=O)NCC(=O)N[C@@H](CCCNC(=N)N)C(=O)N[C@@H](CCCNC(=N)N)C(=O)N[C@@H](CCCNC(=N)N)C(=O)N[C@@H](CCCNC(=N)N)C(=O)N[C@@H](CCCNC(=N)N)C(=O)N[C@@H](CCCNC(=N)N)C(=O)N[C@@H](CCCNC(=N)N)C(=O)N[C@@H](CCCNC(=N)N)C(N)=O)[C@@H](C)CC [Vpr-2 R8] (Ac-IHFRIGRRRRRRRR-NH2) | – | no significant anti-HIV-1 activity | – | – | – | – | – |
| CC[C@H](C)[C@H](NC(=O)[C@H](CCCNC(=N)N)NC(=O)[C@H](Cc1ccccc1)NC(=O)[C@H](Cc1cnc[nH]1)NC(=O)[C@@H](NC(=O)[C@H](Cc1ccccc1)NC(=O)[C@H](CC(C)C)NC(=O)[C@H](CC(C)C)NC(=O)[C@H](CCC(N)=O)NC(=O)[C@H](CCC(N)=O)NC(=O)[C@H](CC(C)C)NC(C)=O)[C@@H](C)CC)C(=O)NCC(=O)N[C@@H](CCCNC(=N)N)C(=O)N[C@@H](CCCNC(=N)N)C(=O)N[C@@H](CCCNC(=N)N)C(=O)N[C@@H](CCCNC(=N)N)C(=O)N[C@@H](CCCNC(=N)N)C(=O)N[C@@H](CCCNC(=N)N)C(=O)N[C@@H](CCCNC(=N)N)C(=O)N[C@@H](CCCNC(=N)N)C(N)=O [Vpr-3 R8] | – | – | less cytotoxic than Vpr-4 R8 | submicromolar | significant inhibitory effects | quite low; also recorded: extensively suppressed | > 500 |
| CC[C@H](C)[C@H](NC(=O)[C@H](C)NC(=O)[C@H](CCC(=O)O)NC(C)=O)C(=O)N[C@H](C(=O)N[C@@H](CCCNC(=N)N)C(=O)N[C@H](C(=O)N[C@@H](CC(C)C)C(=O)N[C@@H](CCC(N)=O)C(=O)N[C@@H](CCC(N)=O)C(=O)N[C@@H](CC(C)C)C(=O)N[C@@H](CC(C)C)C(=O)N[C@@H](Cc1ccccc1)C(=O)N[C@H](C(=O)N[C@@H](Cc1c[nH]cn1)C(=O)N[C@@H](Cc1ccccc1)C(=O)N[C@@H](CCCNC(=N)N)C(=O)N[C@H](C(=O)NCC(=O)N[C@@H](CCCNC(=N)N)C(=O)N[C@@H](CCCNC(=N)N)C(=O)N[C@@H](CCCNC(=N)N)C(=O)N[C@@H](CCCNC(=N)N)C(=O)N[C@@H](CCCNC(=N)N)C(=O)N[C@@H](CCCNC(=N)N)C(=O)N[C@@H](CCCNC(=N)N)C(=O)N[C@@H](CCCNC(=N)N)C(N)=O)[C@@H](C)CC)[C@@H](C)CC)[C@@H](C)CC)[C@@H](C)CC [Vpr-4 R8] | – | – | – | submicromolar | significant inhibitory effects | – | > 500 |

Source: publication PMC4486249 (Journal of medicinal chemistry, 2010)
